Experimental data reported in article PMC10784678 (Food Chemistry: X, 2023).
≈ marks a conversion by molar mass, not a printed value. Like-named read-outs stand apart in the source and are kept apart here.

Experiments:
DPP-IV [1] = target: T1, DPP-IV (Homo sapiens, UniProt P27487); test: biochemical
DPP-IV [2] = target: T1, DPP-IV; conditions: read-out: IC50 DPP-IV; ref Li et al., 2022; cited from earlier work
[3] = DPPH radical scavenging activity; conditions: positive control
Procedure, shortened: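 Test fractions in 80 % methanol at 2–14 µg/mL; positive control at 1–7 µg/mL. 50 µL sample plus 200 µL 0.1 mM DPPH in methanol, kept from light and shaken 30 min, then read at 517 nm.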

[4] = ABTS radical scavenging activity; conditions: positive control
Procedure, shortened: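 Test fractions in 70 % ethanol at 2–8 µg/mL; positive control at 1–7 µg/mL. Radical made by holding 7 mM ABTS with 0.14 M K₂S₂O₈ for 14 h, then diluted 35-fold in anhydrous ethanol. Sample mixed with radical solution, 6 min dark at 30°C, A734.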

Caco-2 cells [5] = test: Inhibition of H2O2-induced intracellular ROS production; assay type: cell-based; conditions: positive control 10 μg/mL, 1.0 mmol/L H2O2 6 h; H2O2 group 181.61 %
Caco-2 cells [6] = test: Cytoprotective activity against H2O2-induced cell apoptosis; assay type: cell-based; conditions: positive control 10 μg/mL; H2O2 group 23.84 %, control 3.92 %
α-glucosidase = α-glucosidase (Saccharomyces cerevisiae, UniProt P53341); conditions: read-out: IC50 α-glucosidase; ref Tan et al. (2017); cited from earlier work
Chain of α-glucosidase (P53341 whole entry): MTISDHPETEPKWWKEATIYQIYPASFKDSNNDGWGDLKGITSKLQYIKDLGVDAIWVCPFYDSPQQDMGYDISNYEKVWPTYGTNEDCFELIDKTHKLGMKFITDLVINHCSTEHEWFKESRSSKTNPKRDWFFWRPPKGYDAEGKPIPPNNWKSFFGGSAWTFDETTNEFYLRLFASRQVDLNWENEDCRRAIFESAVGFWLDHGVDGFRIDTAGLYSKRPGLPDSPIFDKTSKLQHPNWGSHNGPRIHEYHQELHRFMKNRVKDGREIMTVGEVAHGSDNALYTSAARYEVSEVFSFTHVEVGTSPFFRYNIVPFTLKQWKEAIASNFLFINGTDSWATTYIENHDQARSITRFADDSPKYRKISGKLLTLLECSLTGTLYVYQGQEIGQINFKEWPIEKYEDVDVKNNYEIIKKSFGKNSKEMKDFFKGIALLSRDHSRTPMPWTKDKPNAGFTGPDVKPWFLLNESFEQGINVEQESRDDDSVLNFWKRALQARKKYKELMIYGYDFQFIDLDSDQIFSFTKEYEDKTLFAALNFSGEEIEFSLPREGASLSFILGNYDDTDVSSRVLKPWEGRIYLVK

[7] = read-out: IC50 DPP-Ⅳ, phenolic standards

T1 sequence (P27487 whole entry): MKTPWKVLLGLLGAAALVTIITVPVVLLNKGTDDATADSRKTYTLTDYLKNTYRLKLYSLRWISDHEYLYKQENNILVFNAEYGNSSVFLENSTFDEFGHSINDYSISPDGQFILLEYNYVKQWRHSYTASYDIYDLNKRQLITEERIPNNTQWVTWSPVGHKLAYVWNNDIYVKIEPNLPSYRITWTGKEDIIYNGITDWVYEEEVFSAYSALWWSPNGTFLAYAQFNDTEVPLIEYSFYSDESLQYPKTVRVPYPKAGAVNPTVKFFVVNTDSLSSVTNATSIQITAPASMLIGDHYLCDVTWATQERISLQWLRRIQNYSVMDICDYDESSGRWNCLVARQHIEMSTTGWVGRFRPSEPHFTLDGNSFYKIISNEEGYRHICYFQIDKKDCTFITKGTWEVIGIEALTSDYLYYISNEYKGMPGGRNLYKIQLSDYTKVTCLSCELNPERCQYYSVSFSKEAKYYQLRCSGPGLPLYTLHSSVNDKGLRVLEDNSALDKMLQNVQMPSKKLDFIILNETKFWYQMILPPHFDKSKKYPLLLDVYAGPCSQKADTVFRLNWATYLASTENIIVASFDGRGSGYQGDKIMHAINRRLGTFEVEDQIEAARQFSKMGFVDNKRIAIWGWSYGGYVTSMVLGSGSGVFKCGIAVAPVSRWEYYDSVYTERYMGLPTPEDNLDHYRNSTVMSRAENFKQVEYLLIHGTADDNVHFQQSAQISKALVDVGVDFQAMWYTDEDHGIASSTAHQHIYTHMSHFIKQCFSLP

Row | IC50 (DPP-IV [1]) | SMILES | other results
1 | – | Oc1cc(O)c2c(c1)O[C@H](c1ccc(O)c(O)c1)[C@@H](O)C2 [(+) - Catechin] | IC50 (DPP-IV [1]; [7]): 132.8 ± 0.99 µM
2 | 104.3 ± 0.95 µM | Oc1cc(O)c2c(c1)O[C@H](c1ccc(O)c(O)c1)[C@H](O)C2 [(-) - Epicatechin] | –
3 | 162.48 ± 0.16 µM | O=C(O)/C=C/c1ccc(O)c(O)c1 [Caffeic acid] | –
4 | 31.2 ± 2.58 µM | O=C(/C=C/c1ccc(O)c(O)c1)O[C@@H]1C[C@](O)(C(=O)O)C[C@@H](O)[C@H]1O [Chlorogenic acid] | IC50 (DPP-IV [2]): 78.8 µM
5 | 81.9 ± 2.54 µM | Oc1cc(O)c2c(c1)O[C@H](c1cc(O)c(O)c(O)c1)[C@@H](O)C2 [Gallocatechin] | –
6 | – | COC(=O)[C@]1(O)C[C@@H](O)[C@@H](O)[C@H](OC(=O)/C=C/c2ccc(O)c(O)c2)C1 [Methyl chlorogenic acid] | IC50 (DPP-IV [1]; [7]): 192 ± 1.93 µM
7 | > 200 µM | Oc1cc(O)c2c(c1)O[C@H](c1ccc(O)c(O)c1)[C@H](O)[C@H]2c1c(O)cc(O)c2c1O[C@H](c1ccc(O)c(O)c1)[C@@H](O)C2 [Procyanidin B1] | –
8 | > 200 µM | O=C(O)c1ccc(O)c(O)c1 [Protocatechuic acid] | –
9 | > 200 µM | O=C(O)[C@]1(O)C[C@@H](O)[C@@H](O)[C@H](O)C1 [Quinic acid] | –
10 | > 200 µM | O=C(O)c1ccccc1O [Salicylic acid] | –
11 | 78.92 ± 0.62 µM | O=C1c2c(O)cc(O)cc2OC(c2ccc(O)c(O)c2)C1O (centres unmarked) [Taxifolin] | –
12 | – | O=C1O[C@H]([C@@H](O)CO)C(O)=C1O [Vc] | IC50 DPPH radical scavenging [3]: 1.93 ± 0.01 µg/mL (≈ 11 µM); IC50 ABTS radical scavenging [4]: 3.58 ± 0.03 µg/mL (≈ 20.3 µM); intracellular ROS level (Caco-2 cells [5]): 110.92%; apoptosis rate (Caco-2 cells [6]): 6.58%
13 | – | Oc1cc(O)c2c(c1)O[C@H](c1ccc(O)c(O)c1)[C@@H](O)C2 [catechin] | IC50 (α-glucosidase): 13.4 µM
